Data taken from ChEMBL document CHEMBL2150909, “Imidazo[1,2-a]pyridines: orally active positive allosteric modulators of the metabotropic glutamate 2 receptor” (J Med Chem, 2012).
Calls of active or inactive are those of the source. The rule behind the calls is not given here.

Experiments:
[1] = biological target: Metabotropic glutamate receptor 2 (Homo sapiens, UniProt Q14416); experiment: Agonist activity at human mGlu 2 expressed in CHO cells by PAM assay relative to glutamate; format: functional, cell-based
Summary of the method: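 The assay measured [35S]GTPγS binding to membranes from CHO cells expressing human mGluR2. Cells were butyrate-stimulated (5 mM, 24 h) before membranes were prepared. Membranes were preincubated for 30 min at 30 °C in HEPES pH 7.4 buffer (NaCl, MgCl2, 50 μM GDP) with compound (0.3 nM–50 μM, 11 concentrations) plus EC25 glutamate. [35S]GTPγS (0.1 nM final) was then added for 30 min at 30 °C. Bound label was collected by filtration and counted. Runs were done at least in triplicate with duplicate points, and a four-parameter logistic fit gave the values.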

[2] = Metabolic stability of human liver microsomes assessed as compound metabolized at 5 uM after 15 mins; format: ADME, Microsome; settings: read-out: Drug metabolism
Summary of the method: (§1)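 Test compound at 5 μM incubated 15 min with rat or human liver microsomes; read-out is percent of compound metabolized.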

[3] = Metabolic stability of Sprague-Dawley rat liver microsomes assessed as compound metabolized at 5 uM after 15 mins; format: ADME, Microsome; settings: read-out: Drug metabolism; summary of the method: as §1
[4] = biological target: Metabotropic glutamate receptor 1 (Homo sapiens) (UniProt Q13255); experiment: Agonist activity at human mGlu 1 expressed in HEK293 cells at 10 uM by Ca+2 assay; format: functional, cell-based
Chain of Metabotropic glutamate receptor 1 (Homo sapiens) (Q13255 19-1194 limits assumed): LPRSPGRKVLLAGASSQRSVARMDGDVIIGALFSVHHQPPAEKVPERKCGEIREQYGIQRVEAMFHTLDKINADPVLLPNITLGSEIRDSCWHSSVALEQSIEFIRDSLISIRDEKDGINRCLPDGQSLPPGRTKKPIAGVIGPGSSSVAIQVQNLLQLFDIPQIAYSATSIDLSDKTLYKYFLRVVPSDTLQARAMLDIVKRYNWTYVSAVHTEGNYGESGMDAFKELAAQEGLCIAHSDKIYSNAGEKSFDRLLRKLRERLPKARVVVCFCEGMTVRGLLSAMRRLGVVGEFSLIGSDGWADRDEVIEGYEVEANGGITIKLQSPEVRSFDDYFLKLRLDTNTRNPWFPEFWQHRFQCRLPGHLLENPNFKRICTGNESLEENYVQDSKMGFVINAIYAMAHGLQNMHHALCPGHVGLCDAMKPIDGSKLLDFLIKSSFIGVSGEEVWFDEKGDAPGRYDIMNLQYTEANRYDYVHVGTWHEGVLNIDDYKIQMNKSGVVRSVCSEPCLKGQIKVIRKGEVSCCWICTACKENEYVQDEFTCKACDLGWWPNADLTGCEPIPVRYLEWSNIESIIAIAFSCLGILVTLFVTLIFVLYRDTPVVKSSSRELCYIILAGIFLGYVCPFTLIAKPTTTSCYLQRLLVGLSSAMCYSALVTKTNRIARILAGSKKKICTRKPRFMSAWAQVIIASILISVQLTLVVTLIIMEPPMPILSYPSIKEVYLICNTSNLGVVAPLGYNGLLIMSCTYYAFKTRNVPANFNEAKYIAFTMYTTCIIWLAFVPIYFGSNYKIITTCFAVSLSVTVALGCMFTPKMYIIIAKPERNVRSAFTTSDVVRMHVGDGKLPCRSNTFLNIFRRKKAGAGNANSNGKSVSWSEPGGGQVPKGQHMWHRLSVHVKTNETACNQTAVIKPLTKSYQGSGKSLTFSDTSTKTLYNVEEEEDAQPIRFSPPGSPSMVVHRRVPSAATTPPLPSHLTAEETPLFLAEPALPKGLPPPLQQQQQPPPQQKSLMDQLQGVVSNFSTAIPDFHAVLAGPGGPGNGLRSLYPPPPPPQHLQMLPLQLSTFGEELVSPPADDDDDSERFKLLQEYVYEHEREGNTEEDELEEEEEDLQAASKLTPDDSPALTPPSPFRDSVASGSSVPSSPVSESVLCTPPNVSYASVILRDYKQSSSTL
Summary of the method: (§2)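 Ca2+ assays on human mGlu1, mGlu3, mGlu5, mGlu7 or mGlu8 receptors, each expressed in HEK293 cells; compound tested at 10 μM for agonist and antagonist activity.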

[5] = biological target: Metabotropic glutamate receptor 3 (Homo sapiens) (UniProt Q14832); experiment: Agonist activity at human mGlu 3 expressed in HEK293 cells at 10 uM by Ca+2 assay; format: functional, cell-based; summary of the method: as §2
[6] = biological target: Metabotropic glutamate receptor 5 (Homo sapiens) (UniProt P41594); experiment: Agonist activity at human mGlu 5 expressed in HEK293 cells at 10 uM by Ca+2 assay; format: functional, cell-based; summary of the method: as §2
Chain of Metabotropic glutamate receptor 5 (Homo sapiens) (P41594 21-1212 limits assumed): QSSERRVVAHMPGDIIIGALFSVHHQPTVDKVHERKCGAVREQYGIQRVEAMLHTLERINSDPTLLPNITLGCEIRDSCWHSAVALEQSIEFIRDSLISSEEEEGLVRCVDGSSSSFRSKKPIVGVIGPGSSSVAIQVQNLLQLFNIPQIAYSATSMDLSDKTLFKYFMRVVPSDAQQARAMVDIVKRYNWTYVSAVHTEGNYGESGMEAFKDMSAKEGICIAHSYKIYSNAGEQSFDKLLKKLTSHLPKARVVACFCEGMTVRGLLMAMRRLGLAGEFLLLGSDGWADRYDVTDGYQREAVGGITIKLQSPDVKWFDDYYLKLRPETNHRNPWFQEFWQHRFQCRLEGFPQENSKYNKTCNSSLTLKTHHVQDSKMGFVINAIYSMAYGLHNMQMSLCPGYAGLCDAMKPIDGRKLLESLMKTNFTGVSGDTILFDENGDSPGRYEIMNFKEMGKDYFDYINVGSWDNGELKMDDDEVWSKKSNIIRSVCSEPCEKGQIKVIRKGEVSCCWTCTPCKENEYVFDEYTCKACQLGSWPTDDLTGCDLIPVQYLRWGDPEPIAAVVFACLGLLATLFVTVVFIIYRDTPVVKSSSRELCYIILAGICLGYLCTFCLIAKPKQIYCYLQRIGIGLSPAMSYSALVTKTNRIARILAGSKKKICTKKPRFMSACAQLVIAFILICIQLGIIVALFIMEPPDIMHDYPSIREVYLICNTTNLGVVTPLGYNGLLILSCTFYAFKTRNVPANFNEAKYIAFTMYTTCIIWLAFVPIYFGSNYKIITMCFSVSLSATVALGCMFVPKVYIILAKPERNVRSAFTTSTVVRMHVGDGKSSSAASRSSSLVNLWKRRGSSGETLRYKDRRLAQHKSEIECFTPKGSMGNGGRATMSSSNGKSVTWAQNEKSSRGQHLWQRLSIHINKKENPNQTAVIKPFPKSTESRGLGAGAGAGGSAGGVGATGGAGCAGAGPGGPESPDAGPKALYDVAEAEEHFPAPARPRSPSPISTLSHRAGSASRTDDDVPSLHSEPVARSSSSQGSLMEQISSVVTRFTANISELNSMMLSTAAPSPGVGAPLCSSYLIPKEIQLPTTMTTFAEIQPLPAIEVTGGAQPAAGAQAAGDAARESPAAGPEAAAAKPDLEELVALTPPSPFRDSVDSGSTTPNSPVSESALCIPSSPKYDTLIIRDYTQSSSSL

[7] = biological target: Metabotropic glutamate receptor 8 (Homo sapiens) (UniProt O00222); experiment: Agonist activity at human mGlu 8 expressed in HEK293 cells at 10 uM by Ca+2 assay; format: functional, cell-based; summary of the method: as §2
Chain of Metabotropic glutamate receptor 8 (Homo sapiens) (O00222 whole entry): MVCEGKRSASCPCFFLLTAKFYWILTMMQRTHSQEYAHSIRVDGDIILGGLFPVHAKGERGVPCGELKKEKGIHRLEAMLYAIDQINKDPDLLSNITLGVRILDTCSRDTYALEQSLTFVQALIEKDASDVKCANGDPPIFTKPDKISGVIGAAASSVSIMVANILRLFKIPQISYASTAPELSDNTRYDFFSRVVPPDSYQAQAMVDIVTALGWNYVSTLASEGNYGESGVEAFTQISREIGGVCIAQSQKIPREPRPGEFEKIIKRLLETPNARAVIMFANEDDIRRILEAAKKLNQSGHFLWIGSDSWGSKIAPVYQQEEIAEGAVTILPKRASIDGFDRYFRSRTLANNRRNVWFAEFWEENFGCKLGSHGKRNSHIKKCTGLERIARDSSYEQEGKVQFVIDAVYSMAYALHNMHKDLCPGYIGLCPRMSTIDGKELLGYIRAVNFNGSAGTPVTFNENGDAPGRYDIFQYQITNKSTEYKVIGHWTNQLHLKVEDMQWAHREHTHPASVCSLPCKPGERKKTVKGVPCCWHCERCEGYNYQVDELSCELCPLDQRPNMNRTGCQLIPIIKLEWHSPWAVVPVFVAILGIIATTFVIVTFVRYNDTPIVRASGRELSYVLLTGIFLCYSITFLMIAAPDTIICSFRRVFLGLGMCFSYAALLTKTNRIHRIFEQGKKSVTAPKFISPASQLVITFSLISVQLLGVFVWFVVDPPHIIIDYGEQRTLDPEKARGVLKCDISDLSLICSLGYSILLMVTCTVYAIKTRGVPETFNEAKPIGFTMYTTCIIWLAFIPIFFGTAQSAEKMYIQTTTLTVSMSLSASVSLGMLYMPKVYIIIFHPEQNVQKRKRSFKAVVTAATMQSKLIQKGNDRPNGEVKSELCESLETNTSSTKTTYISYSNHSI

[8] = biological target: Metabotropic glutamate receptor 4 (Homo sapiens) (UniProt Q14833); experiment: Agonist activity at human mGlu 4 expressed in L929 cells assessed as [35S]GTPgammaS binding by liquid scintillation counting; format: functional, cell-based
Chain of Metabotropic glutamate receptor 4 (Homo sapiens) (Q14833 whole entry): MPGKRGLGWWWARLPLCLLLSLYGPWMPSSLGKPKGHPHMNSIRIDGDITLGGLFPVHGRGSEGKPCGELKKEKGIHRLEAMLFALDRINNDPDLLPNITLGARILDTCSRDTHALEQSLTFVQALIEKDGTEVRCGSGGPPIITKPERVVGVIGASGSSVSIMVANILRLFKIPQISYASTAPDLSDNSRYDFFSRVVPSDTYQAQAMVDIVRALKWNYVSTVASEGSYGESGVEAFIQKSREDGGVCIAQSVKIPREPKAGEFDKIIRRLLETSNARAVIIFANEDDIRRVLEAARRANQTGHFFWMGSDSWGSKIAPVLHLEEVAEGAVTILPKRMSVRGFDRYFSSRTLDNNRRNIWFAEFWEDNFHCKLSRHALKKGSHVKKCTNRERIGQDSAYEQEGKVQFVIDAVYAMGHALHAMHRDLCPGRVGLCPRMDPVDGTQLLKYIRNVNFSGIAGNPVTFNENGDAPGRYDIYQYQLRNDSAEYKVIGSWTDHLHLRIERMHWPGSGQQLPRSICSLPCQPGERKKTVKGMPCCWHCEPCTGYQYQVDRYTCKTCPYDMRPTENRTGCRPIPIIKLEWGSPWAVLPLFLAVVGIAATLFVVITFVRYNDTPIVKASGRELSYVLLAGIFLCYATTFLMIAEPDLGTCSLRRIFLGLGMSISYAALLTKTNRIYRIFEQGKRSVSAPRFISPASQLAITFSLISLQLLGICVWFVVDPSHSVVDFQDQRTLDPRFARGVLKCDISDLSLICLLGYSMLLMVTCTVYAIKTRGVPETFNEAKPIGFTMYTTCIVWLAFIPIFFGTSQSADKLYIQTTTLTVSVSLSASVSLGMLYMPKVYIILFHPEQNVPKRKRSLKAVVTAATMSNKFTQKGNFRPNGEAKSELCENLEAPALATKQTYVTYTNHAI
Summary of the method: (§3)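 [35S]GTPγS functional assays on human mGlu4 or rat mGlu6 receptors expressed in L929 or CHO cells; agonist and antagonist modes tested at 10 μM.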

[9] = biological target: Metabotropic glutamate receptor 6 (Rattus norvegicus) (UniProt P35349); experiment: Agonist activity at rat mGlu 6 expressed in CHO cells assessed as [35S]GTPgammaS binding by liquid scintillation counting; format: functional, cell-based; summary of the method: as §3
[10] = Tmax in Sprague-Dawley rat at 10 mg/kg, po; format: ADME, organism-based; set-up: dose 10 mg/kg, route oral; settings: in vivo
Summary of the method: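 Rat pharmacokinetics in Sprague−Dawley rats: oral 10 mg/kg and intravenous 1.25 mg/kg, formulated in 20% HP-β-CD at pH 4. Plasma profiles used for Cmax, tmax, AUC0−inf and t1/2. Reported as geometric means of at least two runs ± SEM.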

[11] = AUC (0 to infinity) in Sprague-Dawley rat at 10 mg/kg, po; format: ADME, organism-based; set-up: time infinity, dose 10 mg/kg, route oral; settings: plasma
Summary of the method: (§4)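 Male Sprague-Dawley rats given 10 mg/kg orally and/or 1.25 mg/kg intravenously; compound formulated in 20% HP-β-CD at pH 4. Cmax, tmax, AUC0−inf, t1/2, clearance and oral bioavailability F derived from plasma levels; geometric mean of at least two runs ± SEM.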

[12] = Half life in Sprague-Dawley rat at 10 mg/kg, po; format: ADME, organism-based; set-up: dose 10 mg/kg, route oral; settings: in vivo; summary of the method: as §4
[13] = Drug uptake in Sprague-Dawley rat brain at 10 mg/kg, po after 1 hr; format: ADME, organism-based; set-up: dose 10 mg/kg, route oral; settings: read-out: Drug uptake
[14] = Drug uptake in Sprague-Dawley rat brain at 10 mg/kg, po after 2 hrs; format: ADME, organism-based; set-up: dose 10 mg/kg, route oral; settings: read-out: Drug uptake
[15] = Drug uptake in Sprague-Dawley rat brain at 10 mg/kg, po after 4 hrs; format: ADME, organism-based; set-up: dose 10 mg/kg, route oral; settings: read-out: Drug uptake
[16] = Plasma concentration in Sprague-Dawley rat at 10 mg/kg, po after 1 hr; format: ADME, organism-based; set-up: dose 10 mg/kg, route oral
[17] = Plasma concentration in Sprague-Dawley rat at 10 mg/kg, po after 2 hrs; format: ADME, organism-based; set-up: dose 10 mg/kg, route oral
[18] = Plasma concentration in Sprague-Dawley rat at 10 mg/kg, po after 4 hrs; format: ADME, organism-based; set-up: dose 10 mg/kg, route oral
Summary of the method: (§5)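 Oral dosing of Sprague−Dawley rats at 10 mg/kg, compound in 20% HP-β-CD at pH 4. Brain (ng/g) and plasma (ng/mL) concentrations sampled at the indicated time; brain-to-plasma ratio calculated. Geometric mean of at least two runs ± SEM.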

[19] = Ratio of drug level in brain to plasma of Sprague-Dawley rat at 10 mg/kg, po after 1 hr; format: ADME, organism-based; set-up: dose 10 mg/kg, route oral; settings: read-out: BPR; summary of the method: as §5
[20] = Ratio of drug level in brain to plasma of Sprague-Dawley rat at 10 mg/kg, po after 2 hrs; format: ADME, organism-based; set-up: dose 10 mg/kg, route oral; settings: read-out: BPR; summary of the method: as §5
[21] = Ratio of drug level in brain to plasma of Sprague-Dawley rat at 10 mg/kg, po after 4 hrs; format: ADME, organism-based; set-up: dose 10 mg/kg, route oral; settings: brain and plasma, read-out: BPR; summary of the method: as §5
[22] = biological target: Metabotropic glutamate receptor 1 (Homo sapiens) (UniProt Q13255); experiment: Antagonist activity at human mGlu 1 expressed in HEK293 cells at 10 uM by Ca+2 assay; format: functional, cell-based; summary of the method: as §2
[23] = biological target: Metabotropic glutamate receptor 3 (Homo sapiens) (UniProt Q14832); experiment: Antagonist activity at human mGlu 3 expressed in HEK293 cells at 10 uM by Ca+2 assay; format: functional, cell-based; summary of the method: as §2
[24] = biological target: Metabotropic glutamate receptor 5 (Homo sapiens) (UniProt P41594); experiment: Antagonist activity at human mGlu 5 expressed in HEK293 cells at 10 uM by Ca+2 assay; format: functional, cell-based; summary of the method: as §2
[25] = biological target: T1, Metabotropic glutamate receptor 7 (Homo sapiens, UniProt Q14831); experiment: Antagonist activity at human mGlu 7 expressed in HEK293 cells at 10 uM by Ca+2 assay; format: functional, cell-based; summary of the method: as §2
T1 sequence (Q14831 whole entry): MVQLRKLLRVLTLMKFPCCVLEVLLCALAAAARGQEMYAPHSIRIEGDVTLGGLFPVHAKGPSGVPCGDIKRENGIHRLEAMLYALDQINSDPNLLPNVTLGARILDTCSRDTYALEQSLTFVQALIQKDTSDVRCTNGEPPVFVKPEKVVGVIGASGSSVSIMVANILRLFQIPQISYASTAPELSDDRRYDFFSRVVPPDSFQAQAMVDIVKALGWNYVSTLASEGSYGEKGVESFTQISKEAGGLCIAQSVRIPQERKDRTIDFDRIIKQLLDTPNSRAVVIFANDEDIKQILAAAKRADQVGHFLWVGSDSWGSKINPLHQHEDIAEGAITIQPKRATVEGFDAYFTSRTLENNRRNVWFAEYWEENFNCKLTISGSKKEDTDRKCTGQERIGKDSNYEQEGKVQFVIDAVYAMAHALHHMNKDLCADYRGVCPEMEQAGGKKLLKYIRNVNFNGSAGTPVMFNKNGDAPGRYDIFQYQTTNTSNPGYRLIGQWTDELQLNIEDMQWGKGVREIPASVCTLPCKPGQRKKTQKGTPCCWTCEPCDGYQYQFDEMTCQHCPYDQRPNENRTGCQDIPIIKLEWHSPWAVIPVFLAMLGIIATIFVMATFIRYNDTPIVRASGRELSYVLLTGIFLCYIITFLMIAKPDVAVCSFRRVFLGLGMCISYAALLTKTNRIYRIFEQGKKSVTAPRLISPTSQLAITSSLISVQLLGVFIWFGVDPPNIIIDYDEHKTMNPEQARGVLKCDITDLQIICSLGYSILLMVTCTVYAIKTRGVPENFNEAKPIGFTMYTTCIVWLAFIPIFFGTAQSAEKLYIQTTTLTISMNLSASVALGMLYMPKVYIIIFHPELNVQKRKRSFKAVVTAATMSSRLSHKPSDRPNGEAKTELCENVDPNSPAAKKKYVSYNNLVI

[26] = biological target: Metabotropic glutamate receptor 8 (Homo sapiens) (UniProt O00222); experiment: Antagonist activity at human mGlu 8 expressed in HEK293 cells at 10 uM by Ca+2 assay; format: functional, cell-based; summary of the method: as §2
[27] = biological target: Metabotropic glutamate receptor 4 (Homo sapiens) (UniProt Q14833); experiment: Antagonist activity at human mGlu 4 expressed in L929 cells assessed inhibition of [35S]GTPgammaS binding by liquid scintillation counting; format: functional, cell-based; summary of the method: as §3
[28] = biological target: Metabotropic glutamate receptor 6 (Rattus norvegicus) (UniProt P35349); experiment: Antagonist activity at rat mGlu 6 expressed in CHO cells assessed as inhibition of [35S]GTPgammaS binding by liquid scintillation counting; format: functional, cell-based; summary of the method: as §3
Rattus norvegicus [29] = experiment: Effect on sleep-wake cycle in Sprague-Dawley rat EEG model assessed as change in intermediate state at 10 mg/kg, po measured up to 20 hrs relative to control; format: functional, organism-based; set-up: dose 10 mg/kg
Summary of the method: (§6)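 Male Sprague-Dawley rats (250–300 g) implanted with EEG/EMG/EOG electrodes, 12 h light/dark cycle, n = 8 per group. Baseline 20 h recording after oral saline, then 20 h after oral 10 mg/kg or vehicle (20% CD + 2H2T). 2 s epochs scored into AW, PW, preREM, REM, lSWS, dSWS and averaged per 30 min. Latencies and transitions analysed; Wilcoxon−Mann−Whitney test vs vehicle.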

Rattus norvegicus [30] = experiment: Effect on sleep-wake cycle in Sprague-Dawley rat EEG model assessed as change in passive wake at 10 mg/kg, po measured up to 20 hrs relative to control; format: functional, organism-based; set-up: dose 10 mg/kg; summary of the method: as §6
Rattus norvegicus [31] = experiment: Effect on sleep-wake cycle in Sprague-Dawley rat EEG model assessed as change in active wake at 10 mg/kg, po measured up to 20 hrs relative to control; format: functional, organism-based; set-up: dose 10 mg/kg; summary of the method: as §6
Rattus norvegicus [32] = experiment: Effect on sleep-wake cycle in Sprague-Dawley rat EEG model assessed as increase in REM sleep onset latency at 10 mg/kg, po measured up to 2 hrs relative to control; format: functional, organism-based; set-up: dose 10 mg/kg; summary of the method: as §6
Rattus norvegicus [33] = experiment: Effect on sleep-wake cycle in Sprague-Dawley rat EEG model assessed as change in sleep variables at 10 mg/kg, po measured up to 20 hrs relative to control; format: functional, organism-based; set-up: dose 10 mg/kg; summary of the method: as §6
[34] = biological target: T1, Metabotropic glutamate receptor 7; experiment: Agonist activity at human mGlu 7 expressed in HEK293 cells at 10 uM by Ca+2 assay; format: functional, cell-based; summary of the method: as §2
[35] = Cmax in Sprague-Dawley rat at 10 mg/kg, po; format: ADME, organism-based; set-up: dose 10 mg/kg, route oral; settings: in vivo; summary of the method: as §4
Rattus norvegicus [36] = experiment: Effect on sleep-wake cycle in Sprague-Dawley rat EEG model assessed as suppression of REM sleep at 10 mg/kg, po measured up to 2 hrs relative to control; format: functional; summary of the method: as §6
Rattus norvegicus [37] = experiment: Effect on sleep-wake cycle in Sprague-Dawley rat EEG model assessed as change in light sleep at 10 mg/kg, po measured up to 20 hrs relative to control; format: functional, organism-based; set-up: dose 10 mg/kg; summary of the method: as §6
Rattus norvegicus [38] = experiment: Effect on sleep-wake cycle in Sprague-Dawley rat EEG model assessed as change in deep sleep at 10 mg/kg, po measured up to 20 hrs relative to control; format: functional, organism-based; set-up: dose 10 mg/kg; summary of the method: as §6
Rattus norvegicus [39] = experiment: Effect on sleep-wake cycle in Sprague-Dawley rat EEG model assessed as effect on different vigilance states at 10 mg/kg, po measured up to 20 hrs relative to control; format: functional, organism-based; set-up: dose 10 mg/kg; summary of the method: as §6
Rattus norvegicus [40] = experiment: Effect on sleep-wake cycle in Sprague-Dawley rat EEG model assessed as change in transition from sleep states toward waking at 10 mg/kg, po measured up to 20 hrs relative to control; format: functional, organism-based; set-up: dose 10 mg/kg; summary of the method: as §6

`FC(F)(F)Cc1cnc2c(Cl)c(-c3cc(Cl)c4[nH]ccc4c3)ccn12` gave an Emax [1] of 217%, a metabolised at 0.25 h, 5 µM [2] of 10% and a metabolised at 0.25 h, 5 µM [3] of 21%. For the same compound, the Activity [4] was “inactive”, the Activity [5] was “inactive” and the Activity [6] was “inactive”. For the same compound, the Activity [7] was “inactive”, the Activity [8] was “inactive” and the Activity [9] was “inactive”. The Tmax [10] was 0.8 h, the AUC(0-inf) [11] was 1980 ng·h/mL and the half-life [12] was 2 h. For the same compound, the concentration at 1 h [13] was 538 ng/g, the concentration at 2 h [14] was 441 ng/g and the concentration at 4 h [15] was 126 ng/g. For the same compound, the concentration at 1 h [16] was 414 ng/mL, the concentration at 2 h [17] was 364 ng/mL and the concentration at 4 h [18] was 168 ng/mL. It also gave a Kp at 1 h [19] of 1.3, a Kp at 2 h [20] of 1.2 and a Kp at 4 h [21] of 0.8. For the same compound, the Activity [22] was “inactive”, the Activity [23] was “inactive” and the Activity [24] was “inactive”. The Activity [25] was “inactive”, the Activity [26] was “inactive” and the Activity [27] was “inactive”. For the same compound, the Activity [28] was “inactive”, the Activity (Rattus norvegicus [29]) was “inactive” and the Activity (Rattus norvegicus [30]) was “inactive”. The Activity (Rattus norvegicus [31]) was “inactive”, the Activity (Rattus norvegicus [32]) was “Active” and the Activity (Rattus norvegicus [33]) was “inactive”. For the same compound, the Activity [34] was “inactive”, the Cmax [35] was 534 ng/mL and the Activity (Rattus norvegicus [36]) was 57%. The Activity (Rattus norvegicus [37]) was “inactive”, the Activity (Rattus norvegicus [38]) was “inactive” and the Activity (Rattus norvegicus [39]) was “inactive”. The Activity (Rattus norvegicus [40]) was “inactive”.
